ChEMBL document CHEMBL4373630, “Rapid kill assessment of an N-arylated NH125 analogue against drug-resistant microorganisms” (Medchemcomm, 2019)
Activity calls are given as the source filed them. The calls are words filed in the database; no cut-off is given here.

Key:
[1] = Cytotoxicity against human HEK293 cells after 48 hrs by MTT assay; format: cell-based
Method in brief: (§1)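 HEK 293 cells, 10^4 per well, in DMEM with 10% FBS and penicillin/streptomycin, were left overnight at 37 °C under 5% CO2. MTT was added for 3 h and dissolved in DMSO, then OD570 was read. Six replicates per treatment; percent kill = (1 – test OD570/untreated OD570) × 100%; CC50 taken as the half-maximal toxic concentration.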

[2] = tested on: Staphylococcus aureus; experiment: (§2) Bactericidal activity against methicillin-resistant Staphylococcus aureus ATCC BAA 1707 assessed as as reduction in bacterial load by measuring reduction in colony forming units at 50 uM preincubated for 1 min followed by subculturing and further incubated for over night by time-kill kinetic assay; format: functional
Method in brief: (§3)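 Overnight culture diluted 1:1000 into LB containing compound at the set concentration or DMSO vehicle alone, then shaken at 250 rpm at 37 °C. At 1, 3, 5 and 10 min, aliquots were serially diluted and plated on LB 1.5% agar and incubated overnight at 37 °C. CFU/mL were taken from plates with 30–300 colonies and compared with vehicle control. Three replicates came from separate colonies.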

[3] = tested on: Staphylococcus aureus; experiment: Bactericidal activity against methicillin-resistant Staphylococcus aureus ATCC BAA 1707 assessed as as reduction in bacterial load by measuring reduction in colony forming units at 50 uM preincubated for 3 min followed by subculturing and further incubated for over night by time-kill kinetic assay; format: functional; method in brief: as §3
[4] = tested on: Staphylococcus aureus; experiment: as §2, with “for 5 to 10” for “for 1”; format: functional; method in brief: as §3
[5] = tested on: Staphylococcus aureus; experiment: Antibacterial activity against methicillin-resistant Staphylococcus aureus ATCC BAA 1707 at 50 uM treated with 18 days old solution of test compound for 10 mins relative to control; format: functional
Method in brief: (§4)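 Compound was prepared at 50 μM in LB and stored on the shelf for 18 days or 111 days. Exponentially growing MRSA 1707 (overnight culture diluted 1:1000 in LB) was exposed to the stored solution for 10 min at 37 °C with 250 rpm shaking. Aliquots were serially diluted, plated on LB agar and incubated overnight at 37 °C. CFU/mL were compared with vehicle control.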

[6] = tested on: Staphylococcus aureus; experiment: as §2, with “Antibacterial” for “Bactericidal”, “treated with 111 days old solution of test compound” for “preincubated”, “10 mins” for “1 min”; format: functional, organism-based; method in brief: as §4
[7] = tested on: Staphylococcus aureus; experiment: Antibacterial activity against methicillin-resistant Staphylococcus aureus ATCC BAA 1707 at 50 uM treated with 111 days old solution of test compound for 10 mins relative to control; format: functional; method in brief: as §4
[8] = tested on: Staphylococcus aureus; experiment: as §2, with “Antibacterial” for “Bactericidal”, “treated with 18 days old solution of test compound” for “preincubated”, “10 mins” for “1 min”; format: functional; method in brief: as §4
[9] = tested on: Staphylococcus aureus; experiment: Bactericidal activity against methicillin-resistant Staphylococcus aureus ATCC BAA 1707 at 50 uM after 1 min by time-kill kinetic assay relative to control; format: functional; method in brief: as §3
[10] = tested on: Staphylococcus aureus; experiment: Bactericidal activity against methicillin-resistant Staphylococcus aureus ATCC BAA 1707 at 50 uM after 3 mins by time-kill kinetic assay relative to control; format: functional; method in brief: as §3
[11] = tested on: Staphylococcus aureus; experiment: Bactericidal activity against methicillin-resistant Staphylococcus aureus ATCC BAA 1707 at 50 uM after 5 to 10 mins by time-kill kinetic assay relative to control; format: functional; method in brief: as §3
[12] = tested on: HEK293; experiment: Cytotoxicity against human HEK293 cells assessed as reduction in viability at 25 uM after 48 hrs by MTT assay relative to control; format: cell-based; details: hek293, 48 h; method in brief: as §1
[13] = tested on: Staphylococcus aureus; experiment: Antibacterial activity against methicillin-resistant Staphylococcus aureus ATCC BAA 1707 after 16 to 18 hrs by CLSI protocol based broth microdilution assay; format: functional
[14] = tested on: Staphylococcus epidermidis; experiment: Antibacterial activity against methicillin-resistant Staphylococcus epidermidis ATCC 35984 after 16 to 18 hrs by CLSI protocol based broth microdilution assay; format: functional
[15] = tested on: Enterococcus faecium; experiment: Antibacterial activity against vancomycin-resistant Enterococcus faecium ATCC 700221 after 16 to 18 hrs by CLSI protocol based broth microdilution assay; format: functional
[16] = tested on: Acinetobacter baumannii; experiment: Antibacterial activity against multidrug-resistant Acinetobacter baumannii ATCC 1794 after 16 to 18 hrs by CLSI protocol based broth microdilution assay; format: functional
[17] = tested on: Klebsiella pneumoniae; experiment: Antibacterial activity against Klebsiella pneumoniae ATCC 13883 after 16 to 18 hrs by CLSI protocol based broth microdilution assay; format: functional
[18] = tested on: Escherichia coli; experiment: Antibacterial activity against Escherichia coli clinical isolate UAEC-1 after 16 to 18 hrs by CLSI protocol based broth microdilution assay; format: functional
[19] = tested on: Staphylococcus epidermidis; experiment: as §2, with “epidermidis” for “aureus”, “35984” for “BAA 1707”, “5 to 10” for “1”; format: functional; method in brief: as §3
[20] = tested on: Enterococcus faecium; experiment: Bactericidal activity vancomycin-resistant Enterococcus faecium ATCC 700221 assessed as as reduction in bacterial load by measuring reduction in colony forming units at 50 uM preincubated for 5 to 10 min followed by subculturing and further incubated for over night by time-kill kinetic assay; format: functional; method in brief: as §3
[21] = tested on: Acinetobacter baumannii; experiment: Bactericidal activity against multidrug-resistant Acinetobacter baumannii ATCC 1794 assessed as as reduction in bacterial load by measuring reduction in colony forming units at 50 uM preincubated for 5 min followed by subculturing and further incubated for over night by time-kill kinetic assay; format: functional; method in brief: as §3
[22] = tested on: Acinetobacter baumannii; experiment: Bactericidal activity against multidrug-resistant Acinetobacter baumannii ATCC 1794 assessed as as reduction in bacterial load by measuring reduction in colony forming units at 50 uM preincubated for 10 min followed by subculturing and further incubated for over night by time-kill kinetic assay; format: functional; method in brief: as §3
[23] = tested on: Staphylococcus epidermidis; experiment: Bactericidal activity against methicillin-resistant Staphylococcus epidermidis ATCC 35984 at 50 uM after 5 to 10 mins by time-kill kinetic assay relative to control; format: functional; method in brief: as §3
[24] = tested on: Enterococcus faecium; experiment: Bactericidal activity vancomycin-resistant Enterococcus faecium ATCC 700221 at 50 uM after 5 to 10 mins by time-kill kinetic assay relative to control; format: functional; method in brief: as §3
[25] = tested on: Cryptococcus neoformans; experiment: Fungicidal activity against Cryptococcus neoformans ATCC 66031 at 50 uM after 5 to 10 mins by time-kill kinetic assay relative to control; format: functional
Method in brief: (§5)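 C. neoformans ATCC 66031 was streaked on YPD agar for two days at 37 °C, and single colonies were grown overnight in YPD at 37 °C, 250 rpm. Overnight cultures were diluted in fresh YPD with compound in DMSO at 50 μM final, or DMSO alone, and kept at 37 °C, 250 rpm. Aliquots were diluted and plated on YPD agar, and colonies counted after 1–2 days at 37 °C. Triplicate; CFU per mL.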

[26] = tested on: Cryptococcus neoformans; experiment: Fungicidal activity against Cryptococcus neoformans ATCC 66031 assessed as as reduction in bacterial load by measuring reduction in colony forming units at 50 uM preincubated for 5 to 10 min followed by subculturing and further incubated for 1 or 2 days by time-kill kinetic assay; format: functional; method in brief: as §5
[27] = tested on: Staphylococcus aureus; experiment: Bactericidal activity against methicillin-resistant Staphylococcus aureus ATCC BAA 1707 assessed as as reduction in bacterial load by measuring reduction in colony forming units at 20 uM preincubated for 5 min followed by subculturing and further incubated for over night by time-kill kinetic assay; format: functional; method in brief: as §3
[28] = tested on: Staphylococcus aureus; experiment: Bactericidal activity against methicillin-resistant Staphylococcus aureus ATCC BAA 1707 assessed as as reduction in bacterial load by measuring reduction in colony forming units at 20 uM preincubated for 10min followed by subculturing and further incubated for over night by time-kill kinetic assay; format: functional; method in brief: as §3
[29] = tested on: Staphylococcus aureus; experiment: Bactericidal activity against methicillin-resistant Staphylococcus aureus ATCC BAA 1707 assessed as as reduction in bacterial load by measuring reduction in colony forming units at 5 uM preincubated for 5 min followed by subculturing and further incubated for over night by time-kill kinetic assay; format: functional; method in brief: as §3
[30] = tested on: Staphylococcus aureus; experiment: Bactericidal activity against methicillin-resistant Staphylococcus aureus ATCC BAA 1707 assessed as as reduction in bacterial load by measuring reduction in colony forming units at 5 uM preincubated for 10 min followed by subculturing and further incubated for over night by time-kill kinetic assay; format: functional; method in brief: as §3
[31] = tested on: Acinetobacter baumannii; experiment: Bactericidal activity against multidrug-resistant Acinetobacter baumannii ATCC 1794 at 50 uM after 5 mins by time-kill kinetic assay relative to control; format: functional; method in brief: as §3
[32] = tested on: Acinetobacter baumannii; experiment: Bactericidal activity against multidrug-resistant Acinetobacter baumannii ATCC 1794 at 50 uM after 10 mins by time-kill kinetic assay relative to control; format: functional; method in brief: as §3
[33] = tested on: Staphylococcus aureus; experiment: Bactericidal activity against methicillin-resistant Staphylococcus aureus ATCC BAA 1707 at 20 uM after 5 mins by time-kill kinetic assay relative to control; format: functional; method in brief: as §3
[34] = tested on: Staphylococcus aureus; experiment: Bactericidal activity against methicillin-resistant Staphylococcus aureus ATCC BAA 1707 at 20 uM after 10 mins by time-kill kinetic assay relative to control; format: functional; method in brief: as §3
[35] = tested on: Staphylococcus aureus; experiment: Bactericidal activity against methicillin-resistant Staphylococcus aureus ATCC BAA 1707 at 5 uM after 10 mins by time-kill kinetic assay relative to control; format: functional; method in brief: as §3

Compound: CCCCCCCCCCCCCCCC[N+](C)(C)Cc1ccccc1.[Cl-] [CETALKONIUM CHLORIDE]
- CC50 at 48 h [1]: 6.84 µM
- Activity [2]: 4 log10CFU/ml
- Activity [3]: 4 log10CFU/ml
- Activity [4]: >6 log10CFU/ml
- Activity [5]: >99%
- Activity [6]: Active
- Activity [7]: >99%
- Activity [8]: >3 log10CFU/ml
- Activity [9]: 99.99%
- Activity [10]: 99.99%
- Activity [11]: 100%
- Activity [12]: 100%

Compound: CCCCCCCCCCCCCCCC[n+]1ccn(Cc2ccccc2)c1C.[I-]
- CC50 at 48 h [1]: 2.41 µM
- Activity [12]: 100%

Compound: CCCCCCCCCCCCCCCCn1cc[n+](-c2ccccc2)c1C
- CC50 at 48 h [1]: < 1.56 µM
- MIC [13]: 1.56 µM
- MIC [14]: 1.17 µM
- MIC [15]: 3.13 µM
- MIC [16]: 12.5 µM
- MIC [17]: 6.25 µM
- MIC [18]: 6.25 µM
- Activity [2]: 4 log10CFU/ml
- Activity [3]: 4 log10CFU/ml
- Activity [4]: >6 log10CFU/ml
- Activity [19]: 6 log10CFU/ml
- Activity [20]: 6 log10CFU/ml
- Activity [21]: 3 log10CFU/ml
- Activity [22]: >6 log10CFU/ml
- Activity [23]: 99.9999%
- Activity [24]: 99.9999%
- Activity [25]: 100%
- Activity [5]: >99%
- Activity [6]: Active
- Activity [7]: >99%
- Activity [8]: >3 log10CFU/ml
- Activity [26]: 7 log10CFU/ml
- Activity [27]: 3 log10CFU/ml
- Activity [28]: 4 log10CFU/ml
- Activity [29]: <1 log10CFU/ml
- Activity [30]: 1 log10CFU/ml
- Activity [9]: 99.99%
- Activity [10]: 99.99%
- Activity [11]: 100%
- Activity [31]: 99.9%
- Activity [32]: >99.9999%
- Activity [33]: 99.9%
- Activity [34]: 99.99%
- Activity [35]: 90%
- Activity [12]: 100%
